Values after ≈ are worked out from the molar mass of the structure shown. Active and inactive are the calls of the source. The rule behind the calls is not given here.
How the values were obtained:
[1] = target: T1, Interleukin-1 receptor-associated kinase 4 (Homo sapiens, UniProt Q9NWZ3); assay: Binding affinity to human IRK4 using myelin basic protein as substrate by [gamma-33P]-ATP assay
T1 sequence (Q9NWZ3 whole entry): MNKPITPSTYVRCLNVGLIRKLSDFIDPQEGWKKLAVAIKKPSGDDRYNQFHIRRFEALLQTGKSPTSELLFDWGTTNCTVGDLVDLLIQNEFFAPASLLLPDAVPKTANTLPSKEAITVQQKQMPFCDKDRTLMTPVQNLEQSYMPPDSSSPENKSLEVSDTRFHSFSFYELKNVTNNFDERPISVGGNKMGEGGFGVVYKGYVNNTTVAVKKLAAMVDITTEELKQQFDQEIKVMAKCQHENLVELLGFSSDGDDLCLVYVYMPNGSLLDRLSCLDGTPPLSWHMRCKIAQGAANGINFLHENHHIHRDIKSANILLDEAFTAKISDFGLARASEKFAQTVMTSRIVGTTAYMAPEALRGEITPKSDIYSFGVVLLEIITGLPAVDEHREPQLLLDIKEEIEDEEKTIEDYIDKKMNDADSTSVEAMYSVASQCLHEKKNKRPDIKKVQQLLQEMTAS

[2] = Chromatographic hydrophobicity index, log D of compound at pH 7.4; type: physicochemical; details: buffer
[3] = target: T2, von Hippel-Lindau disease tumor suppressor/Interleukin-1 receptor-associated kinase 4 (Homo sapiens, UniProt Q9NWZ3+P40337); assay: Protac activity at VHL/IRAK4 in human PBMCs assessed as induction of degradation of IRAK4 at 0.1 to 10 uM incubated for 24 hrs by Western blot analysis
Target sequence in this assay (P40337 whole entry, looked up, one chain of several): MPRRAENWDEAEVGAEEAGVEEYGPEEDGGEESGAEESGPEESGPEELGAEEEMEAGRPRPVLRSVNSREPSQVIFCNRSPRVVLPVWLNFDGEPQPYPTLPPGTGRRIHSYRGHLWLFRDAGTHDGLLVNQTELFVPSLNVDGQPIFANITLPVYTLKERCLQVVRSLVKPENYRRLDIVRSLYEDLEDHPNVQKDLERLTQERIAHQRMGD

[4] = target: Interleukin-1 receptor-associated kinase 1 (Homo sapiens, UniProt P51617); assay: Binding affinity to human IRK1 using myelin basic protein as substrate by [gamma-33P]-ATP assay
[5] = target: E3 ubiquitin-protein ligase XIAP/Interleukin-1 receptor-associated kinase 4 (Homo sapiens) (UniProt Q9NWZ3+P98170); assay: Protac activity at IAP/IRAK4 in human PBMC assessed as induction of degradation of IRAK4 incubated for 24 hrs by Western blot analysis relative to control; type: protein assay
Summary of the method: (§1)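 PBMCs exposed to rising compound concentrations for 24 h. IRAK4 protein read by Western blot against DMSO-treated cells. Dmax is the maximum degradation observed.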

[6] = target: T2, von Hippel-Lindau disease tumor suppressor/Interleukin-1 receptor-associated kinase 4; assay: Protac activity at VHL/IRAK4 in human dermal fibroblast assessed as reduction in IL-1beta stimulated IL-6 level at 300 nM incubated for 18 hrs followed by IL-1beta stimulation further incubated for 8 hrs by MSD assay; type: protein assay
Summary of the method: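 Human dermal fibroblasts pretreated 18 h with 300 nM compound, then stimulated 8 h with IL-1β (10 ng/mL). Secreted IL-6 measured. n = 4, mean ± SE.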
Target sequence in this assay (P40337 whole entry, looked up, one chain of several): as above

[7] = target: T2, von Hippel-Lindau disease tumor suppressor/Interleukin-1 receptor-associated kinase 4; assay: Protac activity at VHL/IRAK4 in human PBMC assessed as induction of degradation of IRAK4 incubated for 24 hrs by Western blot analysis relative to control; type: protein assay; summary of the method: as §1
Target sequence in this assay (P40337 whole entry, looked up, one chain of several): as above

[8] = target: T2, von Hippel-Lindau disease tumor suppressor/Interleukin-1 receptor-associated kinase 4; assay: Protac activity at VHL/IRAK4 in human PBMC assessed as induction of degradation of IRAK4 incubated for 24 hrs by Western blot analysis; type: protein assay; summary of the method: as §1
Target sequence in this assay (P40337 whole entry, one chain of several): as the sequence (P40337 whole entry, looked up, one chain of several) above

[9] = Solubility of compound; type: physicochemical
[10] = target: T2, von Hippel-Lindau disease tumor suppressor/Interleukin-1 receptor-associated kinase 4; assay: Protac activity at VHL/IRAK4 in human epoxomicin PBMC assessed as increase in p21 accumulation at 0.01 to 10 uM incubated for 22 hrs by Western blot analysis; type: protein assay
Summary of the method: (§2)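 PBMCs pretreated 2 h with 10 μM epoxomicin, then given compound for a further 22 h. IRAK4 and p21 (proteasome-inhibition marker) read by Western blot against DMSO-treated cells.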
Target sequence in this assay (P40337 whole entry, looked up, one chain of several): as above

[11] = target: T3, von Hippel-Lindau disease tumor suppressor/Interleukin-1 receptor-associated kinase 4 (Homo sapiens, UniProt P40337+Q9NWZ3); assay: Protac activity at VHL/IRAK4 in human PBMC assessed as reduction in R848-stimulated IL-8 level preincubated for 18 hrs followed by R848 stimulation and measured after 8 hrs by MSD assay; type: protein assay
Summary of the method: (§3)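 PBMCs pretreated 18 h with compound, then stimulated 8 h with R848 (2.5 μg/mL). Secreted cytokines measured by MSD electrochemiluminescence.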

[12] = target: T2, von Hippel-Lindau disease tumor suppressor/Interleukin-1 receptor-associated kinase 4; assay: Protac activity at VHL/IRAK4 in human dermal fibroblast assessed as induction of degradation of IRAK4 incubated for 24 hrs by Western blot analysis; type: protein assay
Summary of the method: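 Human dermal fibroblasts treated with compound for 24 h. IRAK4 protein measured by Western blot and DC50 derived.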
Target sequence in this assay (P40337 whole entry, one chain of several): as the sequence (P40337 whole entry, looked up, one chain of several) above

[13] = target: T3, von Hippel-Lindau disease tumor suppressor/Interleukin-1 receptor-associated kinase 4; assay: Protac activity at VHL/IRAK4 in human PBMC assessed as reduction in R848-stimulated IL-6 level preincubated for 18 hrs followed by R848 stimulation and measured after 8 hrs by MSD assay; type: protein assay; summary of the method: as §3
[14] = target: T2, von Hippel-Lindau disease tumor suppressor/Interleukin-1 receptor-associated kinase 4; assay: Protac activity at VHL/IRAK4 in human epoxomicin pretreated PBMC assessed as induction of degradation of IRAK4 at 0.01 to 10 uM incubated for 22 hrs by Western blot analysis; type: protein assay; summary of the method: as §2
Target sequence in this assay (P40337 whole entry, looked up, one chain of several): as above

[15] = target: T3, von Hippel-Lindau disease tumor suppressor/Interleukin-1 receptor-associated kinase 4; assay: Protac activity at VHL/IRAK4 in human PBMC assessed as reduction in R848-stimulated TNFalpha level preincubated for 18 hrs followed by R848 stimulation and measured after 8 hrs by MSD assay; type: protein assay; summary of the method: as §3
[16] = target: T3, von Hippel-Lindau disease tumor suppressor/Interleukin-1 receptor-associated kinase 4; assay: Protac activity at VHL/IRAK4 in human PBMC assessed as reduction in R848-stimulated IL-1beta level preincubated for 18 hrs followed by R848-stimulation and measured after 8 hrs by MSD assay; type: protein assay; summary of the method: as §3
[17] = target: T3, von Hippel-Lindau disease tumor suppressor/Interleukin-1 receptor-associated kinase 4; assay: Protac activity at VHL/IRAK4 in human PBMC assessed as reduction in R848-stimulated IL-10 level preincubated for 18 hrs followed by R848 stimulation and measured after 8 hrs by MSD assay; type: protein assay; summary of the method: as §3
[18] = target: T3, von Hippel-Lindau disease tumor suppressor/Interleukin-1 receptor-associated kinase 4; assay: Protac activity at VHL/IRAK4 in human PBMC assessed as reduction in R848-stimulated IFNgamma preincubated for 18 hrs followed by R848 stimulation and measured after 8 hrs by MSD assay; type: protein assay; summary of the method: as §3
[19] = target: Protein cereblon/Interleukin-1 receptor-associated kinase 4 (Homo sapiens) (UniProt Q9NWZ3+Q96SW2); assay: Protac activity at CRBN/IRAK4 in human PBMC assessed as induction of degradation of IRAK4 incubated for 24 hrs by Western blot analysis relative to control; type: protein assay; summary of the method: as §1
[20] = target: T2, von Hippel-Lindau disease tumor suppressor/Interleukin-1 receptor-associated kinase 4; assay: Protac activity at VHL/IRAK4 in human PBMC assessed as remaining IRAK4 level at 10 uM incubated for 24 hrs by Western blot analysis relative to control; type: protein assay; summary of the method: as §1
Target sequence in this assay (P40337 whole entry, looked up, one chain of several): as above

[21] = target: T2, von Hippel-Lindau disease tumor suppressor/Interleukin-1 receptor-associated kinase 4; assay: Protac activity at VHL/IRAK4 in human PBMC assessed as remaining IRAK4 level at 100 nM incubated for 24 hrs by Western blot analysis relative to control; type: protein assay; summary of the method: as §1
[22] = target: T2, von Hippel-Lindau disease tumor suppressor/Interleukin-1 receptor-associated kinase 4; assay: Protac activity at VHL/IRAK4 in human PBMC assessed as remaining IRAK4 level at 1 uM incubated for 24 hrs by Western blot analysis relative to control; type: protein assay; summary of the method: as §1
[23] = target: T2, von Hippel-Lindau disease tumor suppressor/Interleukin-1 receptor-associated kinase 4; assay: Protac activity at VHL/IRAK4 in human PBMC assessed as remaining IRAK4 level at 300 nM incubated for 24 hrs by Western blot analysis relative to control; type: protein assay; summary of the method: as §1
[24] = target: T2, von Hippel-Lindau disease tumor suppressor/Interleukin-1 receptor-associated kinase 4; assay: Protac activity at VHL/IRAK4 in human PBMC assessed as induction of degradation of IRAK4 at 3 uM incubated for 24 hrs by Western blot analysis relative to control; type: protein assay; summary of the method: as §1

T3 sequence (P40337 whole entry, one chain of several): as the sequence (P40337 whole entry, looked up, one chain of several) above
Sequence of Interleukin-1 receptor-associated kinase 1 (P51617 whole entry): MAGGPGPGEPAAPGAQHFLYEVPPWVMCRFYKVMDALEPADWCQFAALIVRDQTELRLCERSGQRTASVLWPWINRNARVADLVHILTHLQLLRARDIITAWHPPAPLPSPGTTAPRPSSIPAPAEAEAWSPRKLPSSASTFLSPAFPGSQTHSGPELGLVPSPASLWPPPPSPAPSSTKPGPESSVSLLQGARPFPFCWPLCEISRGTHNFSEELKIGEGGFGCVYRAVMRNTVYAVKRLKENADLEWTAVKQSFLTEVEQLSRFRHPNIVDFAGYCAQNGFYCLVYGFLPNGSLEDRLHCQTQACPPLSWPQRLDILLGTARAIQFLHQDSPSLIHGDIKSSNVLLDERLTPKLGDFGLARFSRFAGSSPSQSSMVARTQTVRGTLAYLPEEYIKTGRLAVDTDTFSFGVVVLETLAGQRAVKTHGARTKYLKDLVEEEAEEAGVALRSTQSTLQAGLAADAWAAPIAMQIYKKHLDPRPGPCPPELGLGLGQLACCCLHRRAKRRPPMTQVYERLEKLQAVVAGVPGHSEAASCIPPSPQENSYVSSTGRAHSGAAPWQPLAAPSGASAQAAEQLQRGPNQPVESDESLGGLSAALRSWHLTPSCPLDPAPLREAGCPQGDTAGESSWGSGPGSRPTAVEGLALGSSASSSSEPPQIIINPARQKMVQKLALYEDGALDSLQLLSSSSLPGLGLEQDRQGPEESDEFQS
Sequence of Protein cereblon/Interleukin-1 receptor-associated kinase 4 (Homo sapiens) (Q96SW2 whole entry, looked up, one chain of several): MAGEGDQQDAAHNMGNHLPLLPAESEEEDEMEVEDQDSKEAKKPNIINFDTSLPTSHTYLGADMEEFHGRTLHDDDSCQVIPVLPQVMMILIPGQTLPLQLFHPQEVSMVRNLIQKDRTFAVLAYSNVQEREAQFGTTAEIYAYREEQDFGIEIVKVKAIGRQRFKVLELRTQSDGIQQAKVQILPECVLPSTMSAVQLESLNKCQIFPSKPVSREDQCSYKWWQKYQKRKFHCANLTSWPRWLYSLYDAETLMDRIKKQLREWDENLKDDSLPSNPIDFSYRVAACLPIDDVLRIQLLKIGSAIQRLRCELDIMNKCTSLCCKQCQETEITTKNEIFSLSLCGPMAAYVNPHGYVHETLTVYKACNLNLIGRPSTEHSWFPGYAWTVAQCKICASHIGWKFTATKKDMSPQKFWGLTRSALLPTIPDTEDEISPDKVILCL
Sequence of E3 ubiquitin-protein ligase XIAP/Interleukin-1 receptor-associated kinase 4 (Homo sapiens) (P98170 whole entry, looked up, one chain of several): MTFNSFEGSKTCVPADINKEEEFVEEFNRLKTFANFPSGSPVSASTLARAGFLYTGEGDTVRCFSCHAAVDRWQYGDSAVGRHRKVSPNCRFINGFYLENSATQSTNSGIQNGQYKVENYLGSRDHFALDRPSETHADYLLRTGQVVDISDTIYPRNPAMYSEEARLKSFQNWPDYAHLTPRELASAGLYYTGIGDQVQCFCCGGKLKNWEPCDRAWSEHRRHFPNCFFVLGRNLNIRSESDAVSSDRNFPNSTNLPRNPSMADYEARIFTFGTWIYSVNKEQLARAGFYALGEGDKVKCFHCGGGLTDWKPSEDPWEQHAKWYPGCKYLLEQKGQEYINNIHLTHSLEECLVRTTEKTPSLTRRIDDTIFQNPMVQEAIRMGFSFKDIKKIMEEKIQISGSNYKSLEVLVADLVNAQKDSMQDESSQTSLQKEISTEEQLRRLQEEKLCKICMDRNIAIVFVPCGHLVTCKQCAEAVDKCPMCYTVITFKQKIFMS

In the case of `CN[C@@H](C)C(=O)N[C@H](C(=O)N1C[C@@H](NC(=O)CCCCCCCCCCC#Cc2cnc(OC[C@@H]3CCC(=O)N3)c3cc(OC)c(C(N)=O)cc23)C[C@H]1C(=O)N[C@@H]1CCCc2ccccc21)C1CCCCC1`, the IC50 [1] is reported as 21 nM, the “Chromatographic log D at pH 7.4 (ChromLogD)” value (shortened to “Chromatographic log D”) [2] is reported as 6.56 and the Activity [3] is reported as “inactive”. It also gave an IC50 [4] of 6940 nM and an Emax [5] of 0%.
With `CC[C@@H]1[C@H](F)C(=O)N[C@@H]1COc1nccc2cc(C(N)=O)c(OC)cc12` the Activity [6] was “inactive”.
For `COc1cc2c(OC[C@@H]3CCC(=O)N3)ncc(C#CCOCCOCCOCCC(=O)N[C@H](C(=O)N3C[C@H](O)C[C@H]3C(=O)NCc3ccc(-c4scnc4C)cc3)C(C)(C)C)c2cc1C(N)=O`, the IC50 [1] was 0.29 nM, the “Chromatographic log D” value [2] was 3.18 and the Emax [7] was 0%. The Activity [3] was “inactive” and the IC50 [4] was greater than 10000 nM.
With `CC[C@@H]1[C@H](F)C(=O)N[C@@H]1COc1ncc(C#CCCCCCCCCCCC(=O)N[C@H](C(=O)N2CC(O)CC2C(=O)NCc2ccc(-c3scnc3C)cc2)C(C)(C)C)c2cc(C(N)=O)c(OC)cc12` (single isomer, unassigned) the “Chromatographic log D” value [2] was 6.44, the DC50 [8] was 259 nM and the solubility [9] was less than 1 µM.
For `COc1cc2c(OC[C@@H]3CCC(=O)N3)ncc(C#CCCCC(=O)N[C@H](C(=O)N3C[C@H](O)C[C@H]3C(=O)NCc3ccc(-c4scnc4C)cc3)C(C)(C)C)c2cc1C(N)=O`, the Activity [3] was “inactive”.
For `CN[C@@H](C)C(=O)N[C@H](C(=O)N1C[C@@H](NC(=O)CCOCCOCCOCC#Cc2cnc(OC[C@@H]3CCC(=O)N3)c3cc(OC)c(C(N)=O)cc23)C[C@H]1C(=O)N[C@@H]1CCCc2ccccc21)C1CCCCC1`, the IC50 [1] was 0.022 nM, the “Chromatographic log D” value [2] was 3.79 and the Activity [3] was “inactive”. The IC50 [4] was greater than 10000 nM and the Emax [5] was 0%.
For `CC[C@@H]1[C@H](F)C(=O)N[C@@H]1COc1ncc(C#CCN2CCC3(CC2)CCN(c2ncc(C(=O)N[C@H](C(=O)N4C[C@H](O)C[C@H]4C(=O)NCc4ccc(-c5scnc5C)cc4)C(C)(C)C)cn2)CC3)c2cc(C(N)=O)c(OC)cc12`, the “Chromatographic log D” value [2] was 4.97, the DC50 [8] was 151 nM and the Activity [10] was “Active”. The IC50 [11] was 79.4 nM, the Activity [6] was “inactive” and the solubility [9] was 5 µM (≈ 5.43 µg/mL). For the same compound, the DC50 [12] was 36 nM, the IC50 [13] was 63.1 nM and the Activity [14] was “inactive”. It also gave an IC50 [15] of 50.1 nM, an IC50 [16] of 39.8 nM and an IC50 [17] of 316 nM. It also gave an IC50 [18] of 31.6 nM.
For `COc1cc2c(OC[C@@H]3CCC(=O)N3)ncc(C#CCCC(=O)N[C@H](C(=O)N3C[C@H](O)C[C@H]3C(=O)NCc3ccc(-c4scnc4C)cc3)C(C)(C)C)c2cc1C(N)=O`, the Activity [3] was “inactive”.
For `COc1cc2c(OC[C@@H]3CCC(=O)N3)ncc(C#CCCCCCCCCCCOc3cccc4c3C(=O)N(C3CCC(=O)NC3=O)C4=O)c2cc1C(N)=O` (some centres not stated), the IC50 [1] was 2.5 nM, the “Chromatographic log D” value [2] was 6.01 and the Activity [3] was “inactive”. It also gave an Emax [19] of 0% and an IC50 [4] greater than 10000 nM.
For `COc1cc2c(OC[C@@H]3CCC(=O)N3)ncc(C#CCOCCOCCOCCOc3cccc4c3C(=O)N(C3CCC(=O)NC3=O)C4=O)c2cc1C(N)=O` (some centres not stated), the Activity [3] was “inactive” and the Emax [19] was 0%.
For `COc1cc2c(OC[C@@H]3CCC(=O)N3)ncc(C#CCCCCCCCCCCC(=O)N[C@H](C(=O)N3C[C@H](O)C[C@H]3C(=O)NCc3ccc(-c4scnc4C)cc3)C(C)(C)C)c2cc1C(N)=O`, the IC50 [1] was 0.099 nM, the “Chromatographic log D” value [2] was 5.82 and the Activity [20] was 65%. The Activity [21] was 101%, the Activity [22] was 81% and the Activity [23] was 80%. For the same compound, the IC50 [4] was greater than 10000 nM and the Emax [24] was 50%.
In the case of `COc1cc2c(OC[C@@H]3CCC(=O)N3)ncc(Br)c2cc1C(N)=O`, the IC50 [1] is reported as 2.1 nM, the “Chromatographic log D” value [2] is reported as 2.1 and the IC50 [4] is reported as greater than 10000 nM.

Reference: ChEMBL document CHEMBL4359855, “Targeting IRAK4 for Degradation with PROTACs” (ACS Med Chem Lett, 2019)
